# Reference: ChEMBL document CHEMBL3425508, “Discovery of potent hexapeptide agonists to human neuromedin u receptor 1 and identification of their serum metabolites” (ACS Med Chem Lett, 2015)
# Calls of active or inactive are those of the source. No cut-off for these calls is given here. Non-standard residues stand in square brackets, D forms with d. Residues, ends and D or L forms follow the SMILES beside them. *: point of attachment. Propanoyl(3-(3-pyridyl)) = O=C(CCc1cccnc1)*; 2Nal = N[C@@H](Cc1ccc2ccccc2c1)C(=O)O; Acetyl(2-thienyl) = O=C(Cc1cccs1)*; Hydrocinnamoyl = O=C(CCc1ccccc1)*; 4Pal = N[C@@H](Cc1ccncc1)C(=O)O; X1 = O=C(CCc1cccs1)*
# Legend:
# [1] = target: T1, Neuromedin-U receptor 1 (Homo sapiens) (UniProt Q9HB89); assay: Agonist activity at human NMUR1 expressed in CHO cells assessed as intracellular calcium flux at 1 and 10 nM by Fluo-4 AM dye based fluorometric imaging method relative to 1000 nM human neuromedin U; format: functional, cell-based
# T1 sequence (whole entry): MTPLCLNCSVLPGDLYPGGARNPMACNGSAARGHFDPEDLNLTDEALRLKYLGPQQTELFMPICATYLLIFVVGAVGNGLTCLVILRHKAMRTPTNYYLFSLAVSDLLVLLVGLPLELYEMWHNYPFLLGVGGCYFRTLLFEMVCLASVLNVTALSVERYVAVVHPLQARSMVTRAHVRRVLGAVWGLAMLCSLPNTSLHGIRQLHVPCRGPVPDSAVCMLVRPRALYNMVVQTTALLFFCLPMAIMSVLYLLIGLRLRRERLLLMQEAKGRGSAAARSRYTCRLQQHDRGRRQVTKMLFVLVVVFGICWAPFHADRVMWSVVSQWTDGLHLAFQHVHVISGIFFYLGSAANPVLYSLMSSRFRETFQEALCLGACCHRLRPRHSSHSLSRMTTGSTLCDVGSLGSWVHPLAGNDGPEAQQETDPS
# Neuromedin-U receptor 2 = Neuromedin-U receptor 2 (Homo sapiens, UniProt Q9GZQ4); assay: Agonist activity at human NMUR2 expressed in CHO cells assessed as intracellular calcium flux at 1 and 10 nM by Fluo-4 AM dye based fluorometric imaging method relative to 1000 nM human neuromedin U; format: functional, cell-based
# Serum [2] = assay: Drug level in 25% rat serum treated with 1 mM (S)-2-((S)-2-((S)-1-((6S,9S,12S)-1-amino-9-benzyl-1-imino-12-isobutyl-8,11,14-trioxo-16-phenyl-2,7,10,13-tetraazahexadecanecarbonyl)pyrrolidine-2-carboxamido)-5-guanidinopentanamido)succinamide assessed as compound formation at 37 degC by RP-HPLC method; format: ADME, cell-free
# Method in brief: (§1)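 Peptides incubated in 25% rat serum at 37 °C and sampled over time (10, 30, 60 min). Samples extracted on Sep-Pak C18 cartridges and analysed by C18 RP-HPLC with UV detection at 220 nm. Metabolites identified by mass spectrometry. Recovery of intact peptide measured at 10 or 60 min, in triplicate.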
# Serum [3] = assay: Drug metabolism in 25% rat serum assessed as cleavage at Phe(2)-Arg(3) site at 1 mM at 37 degC by RP-HPLC method; format: ADME, cell-free; details: 1000 µM; method in brief: as §1
# [4] = Drug metabolism in 25% rat serum assessed as drug recovery at 1 mM incubated for 10 mins at 37 degC by RP-HPLC method; format: ADME, cell-free; details: read-out: Drug recovery; method in brief: as §1
# Serum [5] = assay: Drug metabolism in 25% rat serum assessed as formation of 3-phenylpropionyl-Leu1-Phe2-OH at 1 mM at 37 degC by RP-HPLC method; format: ADME, cell-free; details: 1000 µM; method in brief: as §1
# Serum [6] = assay: Drug metabolism in 25% rat serum assessed as formation of 3-phenylpropionyl-Leu1-Phe2-Arg3-Pro4-Arg5-OH at 1 mM at 37 degC by RP-HPLC method; format: ADME, cell-free; details: 1000 µM; method in brief: as §1
# Serum [7] = assay: Drug metabolism in 25% rat serum assessed as cleavage at Arg(5)-Asn(6) site at 1 mM at 37 degC by RP-HPLC method; format: ADME, cell-free; details: 1000 µM; method in brief: as §1
# Serum [8] = assay: Drug level in 25% rat serum treated with 1 mM (S)-2-((S)-2-((S)-1-((6S,9S,12S)-12-((1H-indol-3-yl)methyl)-1-amino-9-benzyl-1-imino-8,11,14-trioxo-15-(thiophen-2-yl)-2,7,10,13-tetraazapentadecanecarbonyl)pyrrolidine-2-carboxamido)-5-guanidinopentanamido)succinamide assessed as compound formation at 37 degC by RP-HPLC method; format: ADME, cell-free; method in brief: as §1
# [9] = Drug metabolism in 25% rat serum assessed as drug recovery at 1 mM incubated for 60 mins at 37 degC by RP-HPLC method; format: ADME, cell-free; details: read-out: Drug recovery; method in brief: as §1
# Serum [10] = assay: Retention time in 25% rat serum treated with 1 mM (S)-2-((S)-2-((S)-1-((S)-2-((S)-2-((S)-3-(1H-indol-3-yl)-2-(2-(thiophen-2-yl)acetamido)propanamido)-3-(4-fluorophenyl)propanamido)-5-guanidinopentanoyl)pyrrolidine-2-carboxamido)-5-guanidinopentanamido)succinamide incubated for 30 mins at 37 degC by RP-HPLC method; format: ADME, cell-free; details: 0.5 h; method in brief: as §1
# Neuromedin-U receptor 2, sequence (Q9GZQ4 whole entry): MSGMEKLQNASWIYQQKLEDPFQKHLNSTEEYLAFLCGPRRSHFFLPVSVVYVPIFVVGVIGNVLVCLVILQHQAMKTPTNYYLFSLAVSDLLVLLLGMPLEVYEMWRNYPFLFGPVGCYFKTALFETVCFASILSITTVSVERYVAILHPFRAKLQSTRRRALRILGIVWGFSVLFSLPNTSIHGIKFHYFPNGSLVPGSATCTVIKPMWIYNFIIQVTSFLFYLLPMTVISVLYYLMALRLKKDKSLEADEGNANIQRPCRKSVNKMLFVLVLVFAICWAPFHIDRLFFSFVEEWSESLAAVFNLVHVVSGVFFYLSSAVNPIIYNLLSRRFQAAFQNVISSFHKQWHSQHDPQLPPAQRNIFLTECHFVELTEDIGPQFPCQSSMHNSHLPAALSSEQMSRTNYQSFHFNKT
Activity [1],Activity (Neuromedin-U receptor 2),Molecule,also measured
inactive,inactive,N=C(N)NCCC[C@H](NC(=O)[C@@H]1CCCN1C(=O)[C@H](CCCNC(=N)N)NC(=O)[C@H](Cc1ccccc1)NC(=O)[C@H](Cc1ccccc1)NC(=O)CCc1ccccc1)C(=O)N[C@@H](CC(N)=O)C(N)=O (Hydrocinnamoyl-FFRPRN-NH2),–
Active,Active,N=C(N)NCCC[C@H](NC(=O)[C@@H]1CCCN1C(=O)[C@H](CCCNC(=N)N)NC(=O)[C@H](Cc1ccccc1)NC(=O)[C@H](Cc1ccccc1)NC(=O)CCc1cccnc1)C(=O)N[C@@H](CC(N)=O)C(N)=O ({Propanoyl(3-(3-pyridyl))}-FFRPRN-NH2),–
Active,Active,N=C(N)NCCC[C@H](NC(=O)[C@@H]1CCCN1C(=O)[C@H](CCCNC(=N)N)NC(=O)[C@H](Cc1ccccc1)NC(=O)[C@H](Cc1ccccc1)NC(=O)CCc1cccs1)C(=O)N[C@@H](CC(N)=O)C(N)=O (X1-FFRPRN-NH2),–

# Second part, the molecule before the results:
Molecule,Activity [1],Activity (Neuromedin-U receptor 2),also measured
N=C(N)NCCC[C@H](NC(=O)[C@@H]1CCCN1C(=O)[C@H](CCCNC(=N)N)NC(=O)[C@H](Cc1c[nH]cn1)NC(=O)[C@H](Cc1c[nH]c2ccccc12)NC(=O)Cc1cccs1)C(=O)N[C@@H](CC(N)=O)C(N)=O ({Acetyl(2-thienyl)}-WHRPRN-NH2),inactive,inactive,–
N=C(N)NCCC[C@H](NC(=O)[C@@H]1CCCN1C(=O)[C@H](CCCNC(=N)N)NC(=O)[C@H](Cc1ccncc1)NC(=O)[C@H](Cc1c[nH]c2ccccc12)NC(=O)Cc1cccs1)C(=O)N[C@@H](CC(N)=O)C(N)=O ({Acetyl(2-thienyl)}-W[4Pal]RPRN-NH2),inactive,inactive,–
N=C(N)NCCC[C@H](NC(=O)[C@@H]1CCCN1C(=O)[C@H](CCCNC(=N)N)NC(=O)[C@H](Cc1ccccc1)NC(=O)[C@H](Cc1ccc2ccccc2c1)NC(=O)CCc1cccnc1)C(=O)N[C@@H](CC(N)=O)C(N)=O ({Propanoyl(3-(3-pyridyl))}-[2Nal]FRPRN-NH2),–,Active,–
CC(C)C[C@H](NC(=O)CCc1ccccc1)C(=O)N[C@@H](Cc1ccccc1)C(=O)N[C@@H](CCCNC(=N)N)C(=O)N1CCC[C@H]1C(=O)N[C@@H](CCCNC(=N)N)C(=O)N[C@@H](CC(N)=O)C(N)=O (Hydrocinnamoyl-LFRPRN-NH2),Active,Active,"Drug metabolism (Serum [2]): metabolite_detected; Drug metabolism (Serum [3]): metabolite_detected; remaining at 10 min, 1000 µM [4]: 64%; Drug metabolism (Serum [5]): metabolite_detected; Drug metabolism (Serum [6]): metabolite_detected; Drug metabolism (Serum [7]): metabolite_detected"
N=C(N)NCCC[C@H](NC(=O)[C@@H]1CCCN1C(=O)[C@H](CCCNC(=N)N)NC(=O)[C@H](Cc1ccccc1)NC(=O)[C@H](Cc1c[nH]c2ccccc12)NC(=O)Cc1cccs1)C(=O)O ({Acetyl(2-thienyl)}-WFRPR-OH),–,–,"Drug metabolism (Serum [8]): metabolite_detected; remaining at 1 h, 1000 µM [9]: 44.7%"
O=C(Cc1cccs1)N[C@@H](Cc1c[nH]c2ccccc12)C(=O)N[C@@H](Cc1ccc(F)cc1)C(=O)O,–,–,Retention_time (Serum [10]): 61.2 min
H-FLFRPRN-NH2,–,–,"Drug metabolism (Serum [3]): metabolite_notdetected; remaining at 10 min, 1000 µM [4]: 37%; Drug metabolism (Serum [7]): metabolite_notdetected"
